Key:
[1] = target: T1, Human immunodeficiency virus type 1 reverse transcriptase (Human immunodeficiency virus 1, UniProt Q72547); test: Inhibition of HIV1 wild-type reverse transcriptase Y181I/Y181C mutant using [3H]dTTP by scintillation counting
[2] = system: Human immunodeficiency virus 1; test: Ratio of EC50 for HIV1 harboring reverse transcriptase K103N/Y181C double mutant to EC50 for wild type HIV1 NL4.3; type: functional
Summary of the method: (§1)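 Fold change is the EC50 against the named mutant strain divided by the EC50 against wild-type HIV-1 NL4-3. […] Means of 2–3 independent experiments in triplicate.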

[3] = system: Human immunodeficiency virus 1; test: Ratio of EC50 for HIV1 harboring reverse transcriptase Y181C mutant to EC50 for wild type HIV1 NL4.3; type: functional; summary of the method: as §1
[4] = system: Human immunodeficiency virus 2; test: Antiviral activity against HIV-2 ROD infected in human CEM cells assessed as protection of cells monitored by giant cell formation by microscopy; type: functional, organism-based; conditions: Human immunodeficiency virus 2, ISOLATE ROD, CCRF-CEM
Summary of the method: (§2)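 Human CEM cultures (~3 × 10⁵ cells/mL) infected with ~100 CCID₅₀ per mL of HIV-1 IIIB or HIV-2 ROD, seeded with serial compound dilutions. Incubated 4 days at 37 °C; syncytium (giant cell) formation scored by microscopy. EC₅₀ = concentration protecting cells from viral cytopathicity by 50%. Means of two to three independent experiments, each in triplicate.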

[5] = Selectivity index, ratio of CC50 for human MT4 cells to EC50 for HIV1 NL4.3 infected in human MT4 cells; type: toxicity, cell-based; conditions: read-out: Ratio CC50/EC50
Summary of the method: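 Ratio CC₅₀/EC₅₀. CC₅₀ is from mock-infected MT-4 cells and EC₅₀ from HIV-1 NL4-3-infected MT-4 cells, both read by MTT at day 5 post-infection.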

[6] = system: Human immunodeficiency virus 1; test: Antiviral activity against HIV1 3B infected in human CEM cells assessed as protection of cells monitored by giant cell formation by microscopy; type: functional, organism-based; conditions: Human immunodeficiency virus 1, 3B, CCRF-CEM; summary of the method: as §2
[7] = system: Human immunodeficiency virus 1; test: Ratio of efavirenz EC50 to compound EC50 for HIV1 harboring reverse transcriptase L100I mutant infected in human MT4 cells; type: functional
[8] = system: Human immunodeficiency virus 1; test: Antiviral activity against HIV1 harboring reverse transcriptase K103N mutant infected in human MT4 cells assessed as inhibition of virus-induced cell death measured after 5 days of infection by MTT method; type: functional, organism-based; conditions: Human immunodeficiency virus 1, MT4, 120 h
Summary of the method: (§3)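 MT-4 cells infected with the named NNRTI-resistant HIV-1 RT mutant strain, in the presence of a range of compound concentrations. Viable cells counted at day 5 post-infection by tetrazolium (MTT) colorimetry. […] Mean of 2–3 independent experiments, each in triplicate.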

[9] = system: Human immunodeficiency virus 1; test: Ratio of EC50 for HIV1 harboring reverse transcriptase K103N mutant to EC50 for wild type HIV1 NL4.3; type: functional; summary of the method: as §1
[10] = system: Human immunodeficiency virus 1; test: Antiviral activity against HIV1 NL4.3 infected in human MT4 cells assessed as inhibition of virus-induced cell death measured after 5 days of infection by MTT method; type: functional, organism-based; conditions: Human immunodeficiency virus 1, NL4.3, MT4, 120 h
Summary of the method: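 Lymphoid MT-4 cells (NIH AIDS Reagent Program) infected with HIV-1 NL4-3 in the presence of varying compound concentrations. On day 5 post-infection, viable cells were counted by MTT tetrazolium colorimetry. EC₅₀ = concentration inhibiting virus-induced cell death by 50%. Means of two to three independent experiments, each in triplicate.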

[11] = target: Human immunodeficiency virus type 1 reverse transcriptase (Human immunodeficiency virus 1, UniProt Q72547, L100I); test: Inhibition of HIV1 wild-type reverse transcriptase L100I mutant using [3H]dTTP by scintillation counting
Summary of the method: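 RNA-dependent DNA polymerase activity of recombinant RT (2–4 nM) on poly(rA)/oligo(dT) 10:1 with [3H]dTTP (1 Ci/mmol). Incubation at 37 °C. Acid-insoluble radioactivity collected on GF/C filters after 5% cold TCA, counted by scintillation.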

[12] = target: Human immunodeficiency virus type 1 reverse transcriptase (Human immunodeficiency virus 1, UniProt Q72547, K103N); test: Inhibition of HIV1 wild-type reverse transcriptase K103N mutant using [3H]dTTP by scintillation counting
[13] = system: Human immunodeficiency virus 1; test: Ratio of EC50 for HIV1 harboring reverse transcriptase […] mutant to EC50 for wild type HIV1 NL4.3; type: functional; summary of the method: as §1
[14] = system: Human immunodeficiency virus 1; test: Antiviral activity against HIV1 harboring reverse transcriptase K103N/Y181C double mutant infected in human MT4 cells assessed as inhibition of virus-induced cell death measured after 5 days of infection by MTT method; type: functional, organism-based; conditions: Human immunodeficiency virus 1, MT4, 120 h; summary of the method: as §3
[15] = target: T1, Human immunodeficiency virus type 1 reverse transcriptase; test: Inhibition of HIV1 wild-type reverse transcriptase using [3H]dTTP by scintillation counting
[16] = system: Human immunodeficiency virus 1; test: Antiviral activity against HIV1 harboring reverse transcriptase Y181C mutant infected in human MT4 cells assessed as inhibition of virus-induced cell death measured after 5 days of infection by MTT method; type: functional, organism-based; conditions: Human immunodeficiency virus 1, MT4, 120 h; summary of the method: as §3
[17] = system: Human immunodeficiency virus 1; test: Antiviral activity against HIV1 harboring reverse transcriptase […] mutant infected in human MT4 cells assessed as inhibition of virus-induced cell death measured after 5 days of infection by MTT method; type: functional, organism-based; conditions: Human immunodeficiency virus 1, MT4, 120 h; summary of the method: as §3
[18] = Cytotoxicity against human MT4 cells assessed as cell viability by MTT assay; type: cell-based
Summary of the method: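 Mock-infected MT-4 cells exposed to a range of compound concentrations. Viable cells measured by MTT colorimetry at day 5. CC₅₀ = concentration causing 50% death of non-infected cells. Means of two to three independent experiments, each in triplicate.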

[19] = target: Human immunodeficiency virus type 1 reverse transcriptase (Human immunodeficiency virus 1, UniProt Q72547, V106A); test: Inhibition of HIV1 wild-type reverse transcriptase V106A mutant using [3H]dTTP by scintillation counting
[20] = system: Human immunodeficiency virus 1; test: Antiviral activity against HIV1 harboring reverse transcriptase Y188L mutant infected in human MT4 cells assessed as inhibition of virus-induced cell death measured after 5 days of infection by MTT method; type: functional, organism-based; conditions: Human immunodeficiency virus 1, MT4, 120 h; summary of the method: as §3
[21] = system: Human immunodeficiency virus 1; test: Ratio of EC50 for HIV1 harboring reverse transcriptase Y188L mutant to EC50 for wild type HIV1 NL4.3; type: functional; summary of the method: as §1
[22] = system: Human immunodeficiency virus 1; test: Ratio of efavirenz EC50 to compound EC50 for HIV1 harboring reverse transcriptase Y188L mutant infected in human MT4 cells; type: functional

| Compound | IC50 [1] [nM] | Ratio EC50 [2] | Ratio EC50 [3] | EC50 [4] [nM] | selectivity ratio [5] | EC50 [6] [nM] | EC50 [8] [nM] | Ratio EC50 [9] | EC50 [10] [nM] | IC50 [11] [nM] | IC50 [12] [nM] | Ratio EC50 [13] | EC50 [14] [nM] | IC50 [15] [nM] | EC50 [16] [nM] | EC50 [17] [nM] | CC50 [18] [nM] | IC50 [19] [nM] | EC50 [20] [nM] | Ratio EC50 [21] | also measured |
| --- | --- | --- | --- | --- | --- | --- | --- | --- | --- | --- | --- | --- | --- | --- | --- | --- | --- | --- | --- | --- | --- |
| Cc1cc(C)cc(S(=O)(=O)c2c(C(=O)NCc3ccccc3F)[nH]c3ccc(Cl)cc23)c1 | > 20000 | 3153 | 324 | > 2000 | > 78100 | 3.6 | 7.8 | 11.5 | 0.68 | 70 | 100 | 7.9 | 2140 | 180 | 220 | 5.4 | > 53100 | – | – | – | Ratio EC50 [7]: 10 |
| Cc1cc(C)cc(S(=O)(=O)c2c(C(=O)NC(C)c3ccccc3)[nH]c3ccc(Cl)cc23)c1 (racemic) | 8230 | 5445 | 1200 | > 10000 | > 206000 | 16 | 33 | 55 | 0.6 | 70 | 540 | 43 | 3270 | 40 | 720 | 26 | > 53500 | 50 | – | – | – |
| Cc1cc(C)cc(S(=O)(=O)c2c(C(=O)NCc3ccccc3[N+](=O)[O-])[nH]c3ccc(Cl)cc23)c1 | > 20000 | 2335 | 20 | – | > 62800 | – | 6 | 7.5 | 0.8 | – | 23 | – | 1870 | 23 | 16 | – | > 50200 | – | 281 | 351 | Ratio EC50 [22]: 2.7 |
| Cc1cc(C)cc(S(=O)(=O)c2c(C(=O)N[C@@H](C)c3ccccc3)[nH]c3ccc(Cl)cc23)c1 | > 20000 | >5778 | 550 | – | – | – | 128 | 20 | 6.3 | 80 | 9400 | – | > 36400 | 50 | 3470 | – | – | 28 | > 36400 | >5778 | – |
| Cc1cc(C)cc(S(=O)(=O)c2c(C(=O)NCc3ccc(F)cc3)[nH]c3ccc(Cl)cc23)c1 | > 20000 | 45750 | 145 | > 10000 | > 48300 | 5.3 | 16 | 14.5 | 1.1 | 30 | 24 | 5.4 | 50300 | 26 | 160 | 5.9 | > 53100 | – | – | – | Ratio EC50 [7]: 10 |
| Cc1cc(C)cc(S(=O)(=O)c2c(C(=O)NCCc3cccc(Cl)c3)[nH]c3ccc(Cl)cc23)c1 | > 20000 | 7274 | 218 | > 10000 | 7270 | 11 | 180 | 45 | 4 | 10 | 5940 | 7.8 | 29100 | 83 | 870 | 31 | 29100 | – | – | – | – |
| Cc1cc(C)cc(S(=O)(=O)c2c(C(=O)N[C@H](C)c3ccccc3)[nH]c3ccc(Cl)cc23)c1 | 2530 | 795 | 41 | – | – | – | 4.3 | 2 | 2.1 | 50 | 90 | – | 1670 | 39 | 86 | – | – | 65 | 193 | 92 | – |
